Assay results published in article PMC5094435 (Saudi Pharmaceutical Journal : SPJ, 2015).
Values after ≈ are worked out from the molar mass of the structure shown. Values joined by “and” are separate entries in the source; they are usually repeats but may differ in a detail not shown here. Equal values may be shown once.

Columns and labels:
[1] = tested on: Staphylococcus aureus (MTCC 96); experiment: Antibacterial activity; format: cell-based; settings: MTCC96, read-out: MIC, S. aureus
Outline: (§1)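 Screened by a standard method against S. aureus MTCC 96, B. subtilis MTCC 121, E. coli MTCC 1652 and P. aeruginosa MTCC 741. Ciprofloxacin was the reference antibiotic. Only compounds active at 100 μg/mL went on to MIC determination.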

[2] = tested on: Escherichia coli (MTCC 1652); experiment: Antibacterial activity; format: cell-based; settings: for MIC: Escherichia coli, MTCC1652, read-out: MIC, E. coli
Outline: as §1

[3] = tested on: Pseudomonas aeruginosa (MTCC 741); experiment: Antibacterial activity; format: cell-based; settings: for MIC: Pseudomonas aeruginosa, MTCC741, read-out: MIC, P. aeruginosa
Outline: as §1

[4] = tested on: Bacillus subtilis (MTCC 121); experiment: Antibacterial activity; format: cell-based; settings: MTCC121, read-out: MIC, B. subtilis
Outline: as §1

Aspergillus niger = experiment: Antifungal activity; format: cell-based; settings: read-out: MIC, A. niger
Outline: (§2)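 Run by the poison food technique against Aspergillus niger and Aspergillus flavus. Fluconazole was the reference drug.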

Aspergillus flavus = experiment: Antifungal activity; format: cell-based; settings: read-out: MIC, A. flavus
Outline: as §2

[5] = tested on: carrageenan induced edema; experiment: Anti-inflammatory activity, carrageenan induced rat paw edema; format: in vivo, Wistar rats; settings: inhibition of edema, rats
Outline: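 Used the Winter et al. paw oedema method in Wistar rats of either sex (160–200 g), housed six per cage and acclimatised 48 h. Percent inhibition of oedema was calculated at 1, 2, 3 and 4 h. Diclofenac served as the standard drug.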

[6] = tested on: tail immersion (hot water 55 °C); experiment: Central analgesic activity, tail immersion method; format: in vivo, Swiss albino mice; settings: mice, mean ± SEM; for Central analgesic activity [tail immersion (reaction time in min)] 1 h: 1 h after the dosing; for Central analgesic activity [tail immersion (reaction time in min)] 2 h: 2 h after the dosing
Outline: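 Used the same mice from the writhing test after a washout period. Each mouse was held in a restrainer and the protruding tail (up to 5 cm) was dipped in 55 °C water. Withdrawal time was recorded as reaction time at 1 h and 2 h post-dose. Data are mean ± SEM, analysed by ANOVA followed by Dunnett's t test.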

[7] = tested on: acetic acid induced writhing; experiment: Peripheral analgesic activity, acetic acid induced writhing method; format: in vivo, Swiss Albino mice; settings: mice; for Peripheral analgesic activity (writhing test) No. of writhing: mean ± SEM; for Peripheral analgesic activity (writhing test) % Protection: vs control group
Outline: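 Writhing was induced with aqueous acetic acid in Swiss albino mice (20–30 g) of either sex, six per group. % Protection = (Wc − Wt)/Wc × 100, where Wc and Wt are the mean writhing counts of the control and test groups.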

mucosal damage = experiment: Acute ulcerogenic activity; format: in vivo, Albino rats; settings: rats, mean ± SEM
Outline: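 Conducted in Albino rats (160–200 g, housed six per cage, acclimatised 48 h) following Cioli et al. Gastric mucosal damage was scored at the end of the study. Ulcerogenic potential (severity index) came from comparing the mean score of each treated group with that of the control rats.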

Compound	MIC [1]	MIC [2]	MIC [3]	MIC [4]	MIC (Aspergillus niger)	MIC (Aspergillus flavus)	% Inhibition ± SEM After 1 h [5]	% Inhibition ± SEM After 2 h [5]	% Inhibition ± SEM After 3 h [5]	Central analgesic activity [tail immersion (reaction time in min)] 1 h [6]	Central analgesic activity [tail immersion (reaction time in min)] 2 h [6]	Peripheral analgesic activity (writhing test) No. of writhing [7]	Peripheral analgesic activity (writhing test) % Protection [7]	Ulcerogenic activity (severity index) (mucosal damage)	MIC, E. coli ([2]; E. coli (MTCC 1652))	MIC, P. aeruginosa ([3]; P. aeruginosa (MTCC 741))	% Inhibition ± SEM After 4 h [5]
O=C1OC(c2ccc3ccccc3c2)=CC1=Cc1cc2cc(Cl)ccc2nc1Cl [Compound 5b, 3-[(2,6-Dichloroquinolin-3-yl)methylene]-5-(naphthalene-2-yl)furan-2(3H)-one]	12.5 µg/mL (≈ 29.9 µM)	25 µg/mL (≈ 59.8 µM)	50 µg/mL (≈ 120 µM)	12.5 µg/mL (≈ 29.9 µM)	25 µg/mL (≈ 59.8 µM)	50 µg/mL (≈ 120 µM)	74 ± 0.18^∗∗ %	67 ± 0.06^∗∗ %	39 ± 0.29%	3.2 ± 0.2^∗ min	4.4 ± 0.5 min	26.2 ± 4.1	37.61%	0.33 ± 0.35^∗			
O=C1OC(c2ccc3ccccc3c2)=CC1=Cc1cc2cc([N+](=O)[O-])ccc2nc1Cl [Compound 5d, 3-[(2-Chloro-6-nitroquinolin-3-yl)methylene]-5-(naphthalene-2-yl)furan-2(3H)-one]	12.5 µg/mL (≈ 29.1 µM)	12.5 µg/mL (≈ 29.1 µM)	25 µg/mL (≈ 58.3 µM)	25 µg/mL (≈ 58.3 µM)	25 µg/mL (≈ 58.3 µM)	25 µg/mL (≈ 58.3 µM)	79 ± 0.12^∗∗ %	61 ± 0.15^∗∗ %	56 ± 0.25^∗ %	4.4 min and 4.4 ± 0.6^∗∗ min	6.5 min and 6.5 ± 0.2 ^∗ min	6.0 ± 2.2^∗∗					
O=C1OC(c2ccc(-c3ccccc3)cc2)=CC1=Cc1cc2cc([N+](=O)[O-])ccc2nc1Cl [Compound 5h, 3-[(2-Chloro-6-nitroquinolin-3-yl)methylene]-5-(biphenyl-4-yl)furan-2(3H)-one]	25 µg/mL (≈ 55 µM)	50 µg/mL (≈ 110 µM)	> 100 µg/mL	> 100 µg/mL	25 µg/mL (≈ 55 µM)	25 µg/mL (≈ 55 µM)	73 ± 0.08^∗∗ %	58 ± 0.15^∗∗ %	50 ± 0.13%	4.3 min and 4.3 ± 0.4^∗∗ min	6.2 min and 6.2 ± 1.5^∗ min	7.6 ± 2.3^∗∗		0.40 ± 0.36			
O=C1NC(c2ccc3ccccc3c2)=CC1=Cc1cc2cc(Cl)ccc2nc1Cl [Compound 6b, 3-[(2,6-Dichloroquinolin-3-yl)methylene]-5-(naphthalene-2-yl)-1H-pyrrol-2(3H)-one]	6.25 µg/mL (≈ 15 µM)	50 µg/mL (≈ 120 µM)	50 µg/mL (≈ 120 µM)	6.25 µg/mL (≈ 15 µM)	12.5 µg/mL (≈ 30 µM)	12.5 µg/mL (≈ 30 µM)	62 ± 0.09^∗ %	66 ± 0.18^∗∗ %	53 ± 0.17%	1.8 ± 0.2 min	4.2 ± 0.6 min	13.8 ± 4.4^∗	67.14%	0.43 ± 0.33			
O=C1C(=Cc2cc3cc(Cl)ccc3nc2Cl)C=C(c2ccc3ccccc3c2)N1Cc1ccccc1 [Compound 7b, 1-Benzyl-3-[(2,6-dichloroquinolin-3-yl)methylene]-5-(naphthalene-2-yl)-1H-pyrrol-2(3H)-one]	25 µg/mL (≈ 49.3 µM)	12.5 µg/mL (≈ 24.6 µM)	> 100 µg/mL	25 µg/mL (≈ 49.3 µM)	50 µg/mL (≈ 98.5 µM)	25 µg/mL (≈ 49.3 µM)	84 ± 0.06^∗∗ %	74 ± 0.21^∗∗ %	70 ± 0.23^∗ %	2.4 ± 0.3 min	3.4 ± 0.2 min	25.4 ± 4.8	39.52%	0.36 ± 0.35^∗			
O=C1C(=Cc2cc3cc([N+](=O)[O-])ccc3nc2Cl)C=C(c2ccc3ccccc3c2)N1Cc1ccccc1 [Compound 7d, 1-Benzyl-3-[(2-chloro-6-nitroquinolin-3-yl)methylene]-5-(naphthalene-2-yl)-1H-pyrrol-2(3H)-one]	25 µg/mL (≈ 48.3 µM)	25 µg/mL (≈ 48.3 µM)	> 100 µg/mL	25 µg/mL (≈ 48.3 µM)	25 µg/mL (≈ 48.3 µM)	50 µg/mL (≈ 96.5 µM)	83 ± 0.06^∗∗ %	73 ± 0.15^∗∗ %	66 ± 0.26%	3.2 ± 0.4^∗ min	5.4 ± 1.9 min	21.0 ± 10.0^∗	50%	0.40 ± 0.32			
O=C1C(=Cc2cc3cc(Cl)ccc3nc2Cl)C=C(c2ccc(-c3ccccc3)cc2)N1Cc1ccccc1 [Compound 7f, 1-Benzyl-3-[(2,6-dichloroquinolin-3-yl)methylene]-5-(biphenyl-4-yl)-1H-pyrrol-2(3H)-one]	12.5 µg/mL (≈ 23.4 µM)	25 µg/mL (≈ 46.9 µM)	50 µg/mL (≈ 93.7 µM)	12.5 µg/mL (≈ 23.4 µM)	25 µg/mL (≈ 46.9 µM)	50 µg/mL (≈ 93.7 µM)	84 ± 0.12%	74 ± 0.19^∗∗ %	63 ± 0.14^∗ %	3.2 ± 0.2^∗ min	6.2 min and 6.2 ± 1.5^∗ min	12.8 ± 3.8^∗∗		0.53 ± 0.12			
Cc1ccc2nc(Cl)c(C=C3C=C(c4ccc(-c5ccccc5)cc4)N(Cc4ccccc4)C3=O)cc2c1 [Compound 7g, 1-Benzyl-3-[(2-chloro-6-methylquinolin-3-yl)methylene]-5-(biphenyl-4-yl)-1H-pyrrol-2(3H)-one]	25 µg/mL (≈ 48.7 µM)	> 100 µg/mL	> 100 µg/mL	50 µg/mL (≈ 97.5 µM)	25 µg/mL (≈ 48.7 µM)	50 µg/mL (≈ 97.5 µM)	69 ± 0.03^∗∗ %	54 ± 0.14^∗∗ %	30 ± 0.20%						did not show any inhibition	did not show any inhibition	40 ± 0.16%
O=C1C(=Cc2cc3cc([N+](=O)[O-])ccc3nc2Cl)C=C(c2ccc(-c3ccccc3)cc2)N1Cc1ccccc1 [Compound 7h, 1-Benzyl-3-[(2-chloro-6-nitroquinolin-3-yl)methylene]-5-(biphenyl-4-yl)-1H-pyrrol-2(3H)-one]	25 µg/mL (≈ 46 µM)	50 µg/mL (≈ 91.9 µM)	50 µg/mL (≈ 91.9 µM)	> 100 µg/mL	50 µg/mL (≈ 91.9 µM)	> 100 µg/mL	36 ± 0.13%	65 ± 0.24^∗∗ %	58 ± 0.34^∗ %	5.5 min and 5.5 ± 0.3^∗∗ min	6.4 min and 6.4 ± 0.3^∗ min	10.4 ± 3.7^∗∗					
O=C(O)Cc1ccccc1Nc1c(Cl)cccc1Cl [Diclofenac, diclofenac, reference compound]										8.2 ± 0.2^∗∗ min	8.8 ± 0.2^∗∗ min	4.2 ± 1.0^∗∗	90%	0.86 ± 0.28			92%
